The source made the active and inactive calls. The calls are words filed in the database; no cut-off is given here.
What was measured:
Format in all cases: functional, organism-based
[1] = system: Escherichia coli; assay: Antimicrobial activity against ESBL producing Escherichia coli assessed as susceptible isolates by Etest
Method in brief: (§1)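 24 ESBL-producing E. coli strains acquired during travel, isolated from post-travel rectal swabs of Swedish travellers. Swabs were enriched in LB broth with cefotaxime 2.5 μg/ml, then plated on MacConkey agar with cefotaxime and ceftazidime discs, overnight at 35°C in room air. ESBL production was confirmed by disc-diffusion synergy test and CTX-M by PCR. Susceptibility was measured by Etest and interpreted per EUCAST guidelines.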

[2] = system: Escherichia coli; assay: Antimicrobial activity against ESBL producing Escherichia coli assessed as susceptible isolates by Etest in presence of beta-lactamase inhibitor Tazobactam; method in brief: as §1
[3] = system: Escherichia coli; assay: Antimicrobial activity against ESBL producing Escherichia coli assessed as resistant isolates by Etest; method in brief: as §1

| Compound | Activity [1] | Activity [3] | also measured |
| --- | --- | --- | --- |
| O=C1CN(/N=C/c2ccc([N+](=O)[O-])o2)C(=O)N1 | Active |  |  |
| CCN1CCN(C(=O)N[C@@H](C(=O)N[C@@H]2C(=O)N3[C@@H]2SC(C)(C)[C@@H]3C(=O)O)c2ccccc2)C(=O)C1=O |  |  | Activity [2]: Active |
| NC[C@H]1O[C@H](O[C@H]2[C@H](O)[C@@H](O[C@H]3O[C@H](CO)[C@@H](O)[C@H](N)[C@H]3O)[C@H](N)C[C@@H]2N)[C@H](N)C[C@@H]1O |  | inactive |  |
| O=C(O)c1cn(C2CC2)c2cc(N3CCNCC3)c(F)cc2c1=O | Active |  |  |
| GENTAMICIN |  | inactive |  |
| CC1(C)S[C@@H]2[C@H](/N=C/N3CCCCCC3)C(=O)N2[C@H]1C(=O)O | Active |  |  |
| C[C@@H](O)[C@H]1C(=O)N2C(C(=O)O)=C(SCCNC=N)C[C@H]12 | Active |  |  |
| C[C@@H]1O[C@@H]1P(=O)(O)O |  | inactive |  |
| C[C@@H](O)[C@H]1C(=O)N2C(C(=O)O)=C(S[C@@H]3CN[C@H](C(=O)Nc4cccc(C(=O)O)c4)C3)[C@H](C)[C@H]12 | Active |  |  |
| C[C@@H](O)[C@H]1C(=O)N2C(C(=O)O)=C(S[C@@H]3CN[C@H](C(=O)N(C)C)C3)[C@H](C)[C@H]12 | Active |  |  |
